Common to all, as to assay type: functional, cell-based
The subject of assay [1] is Androgen receptor (Homo sapiens), P10275 [T878A]. Put plainly: Antagonist activity at androgen receptor T877A mutant in human PC3 cells transiently transfected with pCMV-MMTV-Luc assessed as suppression of DHT-induced receptor transactivation. As to conditions: PC-3. The method, boiled down: (§1)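 PC-3 cells seeded 24 h before co-transfection with MMTV-luciferase reporter (100 ng), the wild-type, T877A, W741C or H874Y AR plasmid (10 ng) and Renilla null luciferase (10 ng) using Lipofectamine 2000. Medium switched after 5 h to phenol red-free RPMI 1640 with 10% charcoal-stripped FBS. After 16 h, 0.1 nM DHT ± compound (0.1, 1.0 µM) for 24 h. Dual-luciferase read-out, Renilla-standardized, normalized to DHT alone (100%).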

For a further assay, the system named is CWR22R. Nature of the assay: Cytotoxicity against human 22Rv1 cells with H874Y AR mutant after 72 hrs by MTT assay. As to conditions: 22Rv1, 72 h. The method, boiled down: (§2)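 Cells seeded at 6000–7000 per well in RPMI 1640 with 10% FBS, penicillin and streptomycin, left overnight, then exposed to a range of concentrations from DMSO stock (final DMSO 0.5%) for 72 h. MTT added for a further 2 h and formazan from viable cells read. IC50 taken from survival curves, 50% inhibition relative to 0.5% DMSO control; top concentration 150 µM.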
(In general: Formazan colour is commonly taken as a measure of viable cells.)

Assay [2] is described as follows: Cytotoxicity against androgen-independent human C4-2B cells with T877A mutant after 72 hrs by MTT assay. As to conditions: LNCaP C4-2B. The method, boiled down: as §2
Assay [3] is described as follows: Cytotoxicity against androgen-dependent human MDA PCa 2b cells with T877A/L701H AR mutant after 72 hrs by MTT assay. The method, boiled down:
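Seeded at 6000–7000 cells per well in BRFF-HPC1 medium with 20% FBS, incubated overnight, then treated with serial concentrations diluted from DMSO stock (final DMSO 0.5%) for 72 h. Viability by MTT, 2 h with reagent, formazan measured. IC50 from survival curves as 50% inhibition versus 0.5% DMSO vehicle; maximum concentration tested 150 µM.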

Assay [4] deals with T1, Androgen receptor (Homo sapiens), P10275 [W742C].
T1 sequence (whole entry): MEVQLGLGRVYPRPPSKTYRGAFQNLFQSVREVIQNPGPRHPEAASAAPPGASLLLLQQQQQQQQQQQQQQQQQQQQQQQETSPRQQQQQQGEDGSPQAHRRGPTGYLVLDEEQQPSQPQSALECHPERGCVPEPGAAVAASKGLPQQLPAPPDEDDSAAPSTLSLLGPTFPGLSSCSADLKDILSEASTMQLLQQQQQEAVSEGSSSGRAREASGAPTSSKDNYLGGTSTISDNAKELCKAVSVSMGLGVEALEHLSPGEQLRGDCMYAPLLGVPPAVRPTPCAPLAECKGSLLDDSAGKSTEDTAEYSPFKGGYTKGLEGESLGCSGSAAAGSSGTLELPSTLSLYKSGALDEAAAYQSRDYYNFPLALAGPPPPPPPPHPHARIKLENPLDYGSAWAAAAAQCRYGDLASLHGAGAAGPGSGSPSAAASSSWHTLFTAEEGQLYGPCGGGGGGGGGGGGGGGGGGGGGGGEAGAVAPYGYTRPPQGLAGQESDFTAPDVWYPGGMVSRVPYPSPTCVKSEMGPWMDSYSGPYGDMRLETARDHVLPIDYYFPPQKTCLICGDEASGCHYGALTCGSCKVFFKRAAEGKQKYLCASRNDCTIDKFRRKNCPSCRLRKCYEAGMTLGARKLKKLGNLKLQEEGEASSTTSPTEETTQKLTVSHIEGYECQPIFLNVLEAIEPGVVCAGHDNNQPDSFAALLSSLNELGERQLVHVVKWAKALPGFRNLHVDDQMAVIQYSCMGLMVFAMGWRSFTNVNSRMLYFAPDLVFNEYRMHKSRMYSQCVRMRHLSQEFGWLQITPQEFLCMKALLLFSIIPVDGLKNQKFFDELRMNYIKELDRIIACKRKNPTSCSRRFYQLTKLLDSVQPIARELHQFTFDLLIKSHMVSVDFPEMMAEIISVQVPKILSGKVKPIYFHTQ
Nature of the assay: Antagonist activity at androgen receptor W741C mutant in human PC3 cells transiently transfected with pCMV-MMTV-Luc assessed as suppression of DHT-induced receptor transactivation. Conditions: PC-3. The method, boiled down: as §1

The text below walks through data of ChEMBL document CHEMBL1136847, “Syntheses and potential anti-prostate cancer activities of ionone-based chalcones” (Bioorg Med Chem Lett, 2009).

By IC50 is commonly meant the concentration needed to halve the response being measured. A high value points to weaker potency in that assay.

Sequence of Androgen receptor (Homo sapiens), P10275 [T878A] (P10275 whole entry T878A): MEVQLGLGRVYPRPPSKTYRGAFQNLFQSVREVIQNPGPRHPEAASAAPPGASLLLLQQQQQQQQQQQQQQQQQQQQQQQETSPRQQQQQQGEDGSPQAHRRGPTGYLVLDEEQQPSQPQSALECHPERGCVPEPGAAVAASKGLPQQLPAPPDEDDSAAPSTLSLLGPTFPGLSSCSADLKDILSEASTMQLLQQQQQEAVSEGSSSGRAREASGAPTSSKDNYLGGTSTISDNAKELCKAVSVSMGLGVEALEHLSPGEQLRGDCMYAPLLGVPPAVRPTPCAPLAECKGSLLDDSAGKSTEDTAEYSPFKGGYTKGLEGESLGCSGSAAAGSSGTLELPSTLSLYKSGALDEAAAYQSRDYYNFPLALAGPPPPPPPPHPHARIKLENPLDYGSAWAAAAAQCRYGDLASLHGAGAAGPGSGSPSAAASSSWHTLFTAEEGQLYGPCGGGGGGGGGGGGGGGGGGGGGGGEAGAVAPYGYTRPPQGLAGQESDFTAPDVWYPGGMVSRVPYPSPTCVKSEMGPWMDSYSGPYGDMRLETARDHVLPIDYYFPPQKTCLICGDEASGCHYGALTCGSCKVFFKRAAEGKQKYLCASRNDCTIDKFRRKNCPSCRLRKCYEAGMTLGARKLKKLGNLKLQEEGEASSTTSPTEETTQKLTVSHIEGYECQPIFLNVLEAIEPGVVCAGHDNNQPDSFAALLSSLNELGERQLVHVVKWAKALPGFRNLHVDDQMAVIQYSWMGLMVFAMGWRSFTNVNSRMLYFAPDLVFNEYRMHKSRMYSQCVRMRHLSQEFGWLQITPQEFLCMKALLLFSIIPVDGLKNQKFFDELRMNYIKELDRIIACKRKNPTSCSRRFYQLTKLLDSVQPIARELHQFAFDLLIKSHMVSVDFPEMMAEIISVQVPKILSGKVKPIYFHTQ

With `CC1=C(/C=C/C(=O)/C=C/c2cccc(C(F)(F)F)c2)C(C)(C)CCC1O` (stereo not given), the Activity result in assay [1] and in assay [4] was “Dose-dependent effect” in each case. Moreover, the IC50 in the assay with CWR22R was 1700 nM; in assay [2] it was 1400 nM; in assay [3], 2600 nM.
